# Results as given in ChEMBL document CHEMBL4689842, “EUbOPEN Chemogenomics Library wave 1” (2021).
# Experiments:
# Assay type in all cases: toxicity, cell-based
# [1] = test system: U2OS; assay: Incucyte cell viability with U2OS; conditions: human, 10 µM, compound concentration 10 uM; also: filed as whole numbers so only -1 and 0 and 1 occur
# [2] = test system: Fibroblast; assay: Multiplex assay against human fibroblast
# Summary of the method: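 Live cells were stained at seeding with Hoechst33342, BioTracker Green Microtubule Cytoskeleton Dye, MitoTracker Red and Annexin V Alexa Fluor 680. Following compound addition, they were imaged on a CQ1 microscope at 37°C and 5% CO2 and gated by CellPathfinder machine learning into Hoechst high-intensity objects or normal cells, with normal cells split into healthy, pyknosed or fragmented nuclei and pyknosed cells into mitotic or apoptotic. Tubulin, mitochondrial-mass and membrane-permeability phenotypes are per cents of healthy-nucleus cells.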
# [3] = test system: HEK-293T; assay: Incucyte cell viability with HEK293T; conditions: human, 10 µM, compound concentration 10 uM; also: filed as whole numbers so only -1 and 0 and 1 occur
# [4] = 0 h, replicate number 1, timepoint 0 hours
# [5] = 12 h, replicate number 1, timepoint 12 hours
# [6] = 18 h, replicate number 1, timepoint 18 hours
# [7] = 24 h, replicate number 1, timepoint 24 hours
# [8] = 12 h, 1 µM, compound concentration 1 uM, replicate 1
# [9] = 12 h, 1 µM, compound concentration 1 uM, replicate 2
# [10] = 12 h, 10 µM, compound concentration 10 uM, replicate 1
# [11] = 12 h, 10 µM, compound concentration 10 uM, replicate 2
# [12] = 24 h, 1 µM, compound concentration 1 uM, replicate 1
# [13] = 24 h, 1 µM, compound concentration 1 uM, replicate 2
# [14] = 24 h, 10 µM, compound concentration 10 uM, replicate 1
# [15] = 24 h, 10 µM, compound concentration 10 uM, replicate 2
# [16] = 48 h, 1 µM, compound concentration 1 uM, replicate 1
# [17] = 48 h, 1 µM, compound concentration 1 uM, replicate 2
# [18] = 48 h, 10 µM, compound concentration 10 uM, replicate 1
# [19] = 48 h, 10 µM, compound concentration 10 uM, replicate 2
smiles,measurement,setting,value
O=C(O)c1ccc2cc(-c3ccc(O)c(C45CC6CC(CC(C6)C4)C5)c3)ccc2c1 [O-DEMETHYLATED ADAPALENE],Growth Rate,[1]; [4],0
same,Growth Rate,[1]; [5],1
same,Growth Rate,[1]; [6],1
same,Growth Rate,[1]; [7],0
same,Population Apoptotic (%),[2]; [8],57%
same,Population Fragmented Nuclei (%),[2]; [8],36%
same,Population Healthy Nuclei (%),[2]; [8],20%
same,Population Hoechst High Intensity Objects (%),[2]; [8],18%
same,Population Membrane Permeable-Phenotype (%),[2]; [8],31%
same,Population Mitochondria Different-Phenotype (%),[2]; [8],21%
same,Population Mitotic Cells (%),[2]; [8],42%
same,Population Normal (%),[2]; [8],81%
same,Population Pyknosed Nuclei (%),[2]; [8],43%
same,Population Tubulin-Different-Phenotype (%),[2]; [8],60%
same,Total Cell Count,[2]; [8],249
same,Population Apoptotic (%),[2]; [9],100%
same,Population Fragmented Nuclei (%),[2]; [9],8%
same,Population Healthy Nuclei (%),[2]; [9],87%
same,Population Hoechst High Intensity Objects (%),[2]; [9],9%
same,Population Membrane Permeable-Phenotype (%),[2]; [9],6%
same,Population Mitochondria Different-Phenotype (%),[2]; [9],16%
same,Population Mitotic Cells (%),[2]; [9],0%
same,Population Normal (%),[2]; [9],90%
same,Population Pyknosed Nuclei (%),[2]; [9],3%
same,Population Tubulin-Different-Phenotype (%),[2]; [9],16%
same,Total Cell Count,[2]; [9],62
same,Population Apoptotic (%),[2]; [10],72%
same,Population Fragmented Nuclei (%),[2]; [10],32%
same,Population Healthy Nuclei (%),[2]; [10],37%
same,Population Hoechst High Intensity Objects (%),[2]; [10],16%
same,Population Membrane Permeable-Phenotype (%),[2]; [10],44%
same,Population Mitochondria Different-Phenotype (%),[2]; [10],0%
same,Population Mitotic Cells (%),[2]; [10],27%
same,Population Normal (%),[2]; [10],83%
same,Population Pyknosed Nuclei (%),[2]; [10],30%
same,Population Tubulin-Different-Phenotype (%),[2]; [10],33%
same,Total Cell Count,[2]; [10],115
same,Population Apoptotic (%),[2]; [11],100%
same,Population Fragmented Nuclei (%),[2]; [11],11%
same,Population Healthy Nuclei (%),[2]; [11],87%
same,Population Hoechst High Intensity Objects (%),[2]; [11],2%
same,Population Membrane Permeable-Phenotype (%),[2]; [11],1%
same,Population Mitochondria Different-Phenotype (%),[2]; [11],16%
same,Population Mitotic Cells (%),[2]; [11],0%
same,Population Normal (%),[2]; [11],97%
same,Population Pyknosed Nuclei (%),[2]; [11],1%
same,Population Tubulin-Different-Phenotype (%),[2]; [11],25%
same,Total Cell Count,[2]; [11],83
same,Population Apoptotic (%),[2]; [12],53%
same,Population Fragmented Nuclei (%),[2]; [12],35%
same,Population Healthy Nuclei (%),[2]; [12],20%
same,Population Hoechst High Intensity Objects (%),[2]; [12],23%
same,Population Membrane Permeable-Phenotype (%),[2]; [12],29%
same,Population Mitochondria Different-Phenotype (%),[2]; [12],18%
same,Population Mitotic Cells (%),[2]; [12],46%
same,Population Normal (%),[2]; [12],76%
same,Population Pyknosed Nuclei (%),[2]; [12],43%
same,Population Tubulin-Different-Phenotype (%),[2]; [12],45%
same,Total Cell Count,[2]; [12],236
same,Population Apoptotic (%),[2]; [13],100%
same,Population Fragmented Nuclei (%),[2]; [13],7%
same,Population Healthy Nuclei (%),[2]; [13],89%
same,Population Hoechst High Intensity Objects (%),[2]; [13],6%
same,Population Membrane Permeable-Phenotype (%),[2]; [13],6%
same,Population Mitochondria Different-Phenotype (%),[2]; [13],30%
same,Population Mitotic Cells (%),[2]; [13],0%
same,Population Normal (%),[2]; [13],93%
same,Population Pyknosed Nuclei (%),[2]; [13],3%
same,Population Tubulin-Different-Phenotype (%),[2]; [13],18%
same,Total Cell Count,[2]; [13],60
same,Population Apoptotic (%),[2]; [14],57%
same,Population Fragmented Nuclei (%),[2]; [14],28%
same,Population Healthy Nuclei (%),[2]; [14],42%
same,Population Hoechst High Intensity Objects (%),[2]; [14],21%
same,Population Membrane Permeable-Phenotype (%),[2]; [14],55%
same,Population Mitochondria Different-Phenotype (%),[2]; [14],0%
same,Population Mitotic Cells (%),[2]; [14],42%
same,Population Normal (%),[2]; [14],78%
same,Population Pyknosed Nuclei (%),[2]; [14],29%
same,Population Tubulin-Different-Phenotype (%),[2]; [14],44%
same,Total Cell Count,[2]; [14],113
same,Population Apoptotic (%),[2]; [15],0%
same,Population Fragmented Nuclei (%),[2]; [15],14%
same,Population Healthy Nuclei (%),[2]; [15],81%
same,Population Hoechst High Intensity Objects (%),[2]; [15],7%
same,Population Membrane Permeable-Phenotype (%),[2]; [15],7%
same,Population Mitochondria Different-Phenotype (%),[2]; [15],26%
same,Population Mitotic Cells (%),[2]; [15],100%
same,Population Normal (%),[2]; [15],92%
same,Population Pyknosed Nuclei (%),[2]; [15],3%
same,Population Tubulin-Different-Phenotype (%),[2]; [15],28%
same,Total Cell Count,[2]; [15],83
same,Population Apoptotic (%),[2]; [16],78%
same,Population Fragmented Nuclei (%),[2]; [16],61%
same,Population Healthy Nuclei (%),[2]; [16],26%
same,Population Hoechst High Intensity Objects (%),[2]; [16],43%
same,Population Membrane Permeable-Phenotype (%),[2]; [16],2%
same,Population Mitochondria Different-Phenotype (%),[2]; [16],15%
same,Population Mitotic Cells (%),[2]; [16],21%
same,Population Normal (%),[2]; [16],56%
same,Population Pyknosed Nuclei (%),[2]; [16],12%
same,Population Tubulin-Different-Phenotype (%),[2]; [16],5%
same,Total Cell Count,[2]; [16],267
same,Population Apoptotic (%),[2]; [17],71%
same,Population Fragmented Nuclei (%),[2]; [17],18%
same,Population Healthy Nuclei (%),[2]; [17],71%
same,Population Hoechst High Intensity Objects (%),[2]; [17],14%
same,Population Membrane Permeable-Phenotype (%),[2]; [17],11%
same,Population Mitochondria Different-Phenotype (%),[2]; [17],1%
same,Population Mitotic Cells (%),[2]; [17],28%
same,Population Normal (%),[2]; [17],85%
same,Population Pyknosed Nuclei (%),[2]; [17],9%
same,Population Tubulin-Different-Phenotype (%),[2]; [17],28%
same,Total Cell Count,[2]; [17],87
same,Population Apoptotic (%),[2]; [18],85%
same,Population Fragmented Nuclei (%),[2]; [18],52%
same,Population Healthy Nuclei (%),[2]; [18],40%
same,Population Hoechst High Intensity Objects (%),[2]; [18],20%
same,Population Membrane Permeable-Phenotype (%),[2]; [18],35%
same,Population Mitochondria Different-Phenotype (%),[2]; [18],0%
same,Population Mitotic Cells (%),[2]; [18],14%
same,Population Normal (%),[2]; [18],79%
same,Population Pyknosed Nuclei (%),[2]; [18],7%
same,Population Tubulin-Different-Phenotype (%),[2]; [18],35%
same,Total Cell Count,[2]; [18],116
same,Population Apoptotic (%),[2]; [19],66%
same,Population Fragmented Nuclei (%),[2]; [19],37%
same,Population Healthy Nuclei (%),[2]; [19],58%
same,Population Hoechst High Intensity Objects (%),[2]; [19],14%
same,Population Membrane Permeable-Phenotype (%),[2]; [19],24%
same,Population Mitochondria Different-Phenotype (%),[2]; [19],4%
same,Population Mitotic Cells (%),[2]; [19],33%
same,Population Normal (%),[2]; [19],85%
same,Population Pyknosed Nuclei (%),[2]; [19],3%
same,Population Tubulin-Different-Phenotype (%),[2]; [19],46%
same,Total Cell Count,[2]; [19],99
same,Growth Rate,[3]; [4],1
same,Growth Rate,"[3]; 0 h, replicate number 2, timepoint 0 hours",0
same,Growth Rate,"[3]; 6 h, replicate number 1, timepoint 6 hours",0
same,Growth Rate,[3]; [5],0
same,Growth Rate,[3]; [6],0
same,Growth Rate,[3]; [7],0
